Columns and labels:
[1] = AUC (0 to infinity) in Wistar rat plasma at 5 mg/kg, po; assay type: ADME, organism-based; set-up: time infinity, dose 5 mg/kg, route oral
Summary of the method: (§1)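 Male Wistar rats dosed orally at 5 mg/kg in PEG 400 vehicle, with plasma exposure measured. Values are geometric means from 3 animals.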

[2] = Cytotoxicity against human HuH7 cells; assay type: cell-based, Huh-7
Hepatitis C virus [3] = experiment: Antiviral activity against HCV replication infected in human HuH7 cells after 96 hrs by replicon assay in presence of 10% FCS; assay type: functional, organism-based, Hepacivirus hominis, Huh-7
Summary of the method: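 Compounds incubated with replicon cells at 37 °C for 96 h in medium containing 10% FCS, with inhibition of replication read out to give EC50.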

[4] = Cmax in Wistar rat at 5 mg/kg, po; assay type: ADME, organism-based; set-up: dose 5 mg/kg, route oral; details: in vivo; summary of the method: as §1
[5] = Inhibition of full length HCV NS3/4A protease by TRF assay; set-up: species or system Hepacivirus hominis
[6] = Drug level in Wistar rat liver at 5 mg/kg, po after 4 hrs; assay type: ADME, organism-based; set-up: dose 5 mg/kg, route oral; details: read-out: Drug uptake
[7] = Oral bioavailability in Wistar rat at 5 mg/kg; assay type: ADME, organism-based; details: in vivo
Hepatitis C virus [8] = experiment: Antiviral activity against HCV replication infected in human HuH7 cells after 72 hrs by replicon assay in presence of 5% FCS; details: Huh-7, 72 h
Hepatitis C virus [9] = experiment: Antiviral activity against HCV replication infected in human HuH7 cells after 48 hrs by replicon assay in presence of 2% FCS; details: Huh-7, 48 h

| Compound | AUC(0-inf) [1] [µM·h] | CC50 [2] [µM] | EC50 (Hepatitis C virus [3]; Hepatitis C virus, Huh-7, 96 h) [nM] | Cmax [4] [nM] | Ki [5] [nM] | concentration at 4 h [6] [nM] | EC50 (Hepatitis C virus [3]; huh-7) [nM] | bioavailability [7] [%] | EC50 (Hepatitis C virus [8]) [nM] | EC50 (Hepatitis C virus [9]) [nM] |
| --- | --- | --- | --- | --- | --- | --- | --- | --- | --- | --- |
| C=CCNC(=O)C(=O)[C@H](CCC)NC(=O)[C@@H]1C[C@@H]2CN1C(=O)[C@H](C(C)(C)C)NC(=O)OCCCCCCc1cccc3c1CN(C3)C(=O)O2 | 0.58 | > 50 | 550 | 160 | 71 | 480 |  |  |  |  |
| CCC(C)NC(=O)C(=O)C(CC(F)F)NC(=O)[C@@H]1C[C@@H]2CN1C(=O)[C@H](C(C)(C)C)NC(=O)OCCCCCCc1cccc3c1CN(C3)C(=O)O2 (single isomer, unassigned; diastereomer 2) |  |  |  |  | > 2900 |  | > 6250 |  |  |  |
| CCC[C@H](NC(=O)[C@@H]1C[C@@H]2CN1C(=O)[C@H](C(C)(C)C)NC(=O)OCCCCCCc1cccc3c1CN(C3)C(=O)O2)C(=O)C(=O)NC1CCCC1 |  | > 50 | 1050 |  | 78 |  |  |  |  |  |
| CCC[C@H](NC(=O)[C@@H]1C[C@@H]2CN1C(=O)[C@H](C(C)(C)C)NC(=O)OCCCCCCc1cccc3c1CN(C3)C(=O)O2)C(=O)C(=O)NCc1ccccc1 |  | > 50 | 1320 |  | 242 |  |  |  |  |  |
| CCC[C@H](NC(=O)[C@@H]1C[C@@H]2CN1C(=O)[C@H](C(C)(C)C)NC(=O)OCCCCCCc1cccc3c1CN(C3)C(=O)O2)C(=O)C(=O)NCc1ccccn1 |  | > 50 | 790 |  | 176 |  |  |  |  |  |
| CC(C)(C)NC(=O)N[C@H](C(=O)N1C[C@H]2[C@@H]([C@H]1C(=O)NC(CC1CCC1)C(=O)C(N)=O)C2(C)C)C(C)(C)C (stereo not given in full) [BOCEPREVIR] | 0.21 | > 50 |  | 130 | 35 |  |  | 3.5 | 200 |  |
| CCC[C@H](NC(=O)[C@@H]1C[C@@H]2CN1C(=O)[C@H](C(C)(C)C)NC(=O)OCCCCCc1cccc3c1CN(C3)C(=O)O2)C(=O)C(=O)NC1CC1 |  | > 50 | 600 |  | 83 |  |  |  |  |  |
| CCC[C@H](NC(=O)[C@@H]1C[C@@H]2CN1C(=O)[C@H](C(C)(C)C)NC(=O)OCCCCCCc1cccc3c1CN(C3)C(=O)O2)C(=O)C(=O)NC(C)c1ccccc1 (stereo not given in full) |  | > 50 | > 500 |  | 140 |  |  |  |  |  |
| CCC(C)NC(=O)C(=O)C(CC(F)F)NC(=O)[C@@H]1C[C@@H]2CN1C(=O)[C@H](C(C)(C)C)NC(=O)OCCCCCCc1cccc3c1CN(C3)C(=O)O2 (single isomer, unassigned; diastereomer 1) |  | > 50 | > 12500 |  | 2400 |  |  |  |  |  |
| CCC[C@H](NC(=O)[C@@H]1C[C@@H]2CN1C(=O)[C@H](C(C)(C)C)NC(=O)OCCCCCCc1cccc3c1CN(C3)C(=O)O2)C(=O)C(=O)NC1CCC1 |  | > 50 | 940 |  | 140 |  |  |  |  |  |
| CCC[C@H](NC(=O)[C@@H]1C[C@@H]2CN1C(=O)[C@H](C(C)(C)C)NC(=O)OCCCCCCc1cccc3c1CN(C3)C(=O)O2)C(=O)C(=O)NC(C)CC (stereo not given in full) |  | > 50 | 520 |  | 66 |  |  |  |  |  |
| CCC[C@H](NC(=O)[C@@H]1[C@H]2CCC[C@H]2CN1C(=O)[C@@H](NC(=O)[C@@H](NC(=O)c1cnccn1)C1CCCCC1)C(C)(C)C)C(=O)C(=O)NC1CC1 [TELAPREVIR] | 1.54 | > 50 | 1600 |  | 110 | 810 |  | 34.8 |  | 354 |
